For orientation: IC50 means the concentration needed to halve the response being measured. Read a high IC50 as weaker potency in that assay.

Here are results for three compounds from ChEMBL document CHEMBL1128517, “Unusual single-stranded polyribonucleotides as potent anti-HIV agents” (J Med Chem, 1995).

The test system of experiment [1] is CEM-SS. Kind of experiment: Inhibitory activity against the cytopathic effect of HIV-1 RFstrain in CEM-SS cells. As to conditions: Homo sapiens. Type of experiment: functional, cell-based. In short, it runs like this: (§1)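 XTT cytoprotection assay. CEM-SS cells were seeded at 5×10^3 per well and infected at a multiplicity that gave complete killing of virus control wells by day 6. Isolates were pretitered to equivalent infection. Serial half-log dilutions of compound were tested in triplicate. After 6 days at 37 °C, XTT (1 mg/mL) with phenazine methosulfate (6.12 µg/mL) was added for 4 h and read at 450 nm. Concentrations in µM were based on estimated number-average molecular weights.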
A general note: Damage to the host cells serves as the signal in cytopathic effect assays.

In experiment [2] the test system is CEM-SS. As to the kind of experiment: Inhibitory activity against the cytopathic effect of HIV-2 A17 (pyridinone-res) strain in CEM-SS cells. The experiment is classed as functional, cell-based. The note with it: Homo sapiens. A digest of the protocol:
as §1

The test system of experiment [3] is CEM-SS. As to the kind of experiment: Inhibitory activity against the cytopathic effect of HIV-2 G910-6(AZT-res) strain in CEM-SS cells. Type of experiment: functional, cell-based. As to conditions: Homo sapiens. In short, it runs like this:
as §1

The subject of experiment [4] is CEM-SS. Kind of experiment: Inhibitory activity against the cytopathic effect of HIV-2 MS strain in CEM-SS cells. As to conditions: Homo sapiens. Type of experiment: functional, cell-based. In short, it runs like this:
as §1

Experiment [5] has as its system CEM-SS. Kind of experiment: Inhibitory activity against the cytopathic effect of HIV-2 ROD strain in CEM-SS cells. The experiment is classed as functional, cell-based. The note with it: Homo sapiens. In short, it runs like this:
as §1

Experiment [6] has as its system CEM-SS. Kind of experiment: Inhibitory activity against the HIV-1-induced cytopathic effect in CEM-SS cell line. Type of experiment: functional, cell-based. As to conditions: Homo sapiens. A digest of the protocol: as §1
Experiment [7] relates to CEM-SS. Kind of experiment: Inhibitory activity against the cytopathic effect of HIV-1 IIIB strain in CEM-SS cells. Type of experiment: functional, cell-based. The note with it: Homo sapiens. A digest of the protocol: as §1
Experiment [8] is filed under the species Homo sapiens. Kind of experiment: Inhibitory activity against the HIV-1-induced cytopathic effect in Macrophage. Type of experiment: functional, organism-based. A digest of the protocol:
(§2)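 Fresh human peripheral blood lymphocytes and macrophages were isolated by Ficoll-Hypaque centrifugation. They were infected with clinical HIV-1 isolates cultured from patient peripheral blood lymphocytes, then treated with the polymers. Inhibition of HIV replication was reported as IC50.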

A further experiment relates to MT2. Kind of experiment: Inhibitory activity against the HIV-1-induced cytopathic effect in MT-2 cell line. The experiment is classed as functional, cell-based. As to conditions: Homo sapiens.
The species entered for experiment [9] is Homo sapiens. As to the kind of experiment: Inhibitory activity against the HIV-1-induced cytopathic effect in human peripheral blood lymphocytes. The experiment is classed as functional, organism-based. In short, it runs like this: as §2
Experiment [10] has as its system CEM-SS. As to the kind of experiment: Inhibitory activity against the cytopathic effect of HIV-1 LAV strain in CEM-SS cells. Type of experiment: functional, cell-based. The note with it: Homo sapiens. A digest of the protocol:
as §1

The species named for experiment [11] is Homo sapiens. As to the kind of experiment: Inhibitory activity against the HIV-1-induced cytopathic effect in fresh human peripheral blood lymphocytes. The experiment is classed as functional, organism-based. In short, it runs like this:
as §2

As for `Cn1c(N)nc2c(ncn2[C@@H]2O[C@H](CO)[C@@H](OP(=O)(O)O)[C@H]2O)c1=S`, the IC50 in the experiment with CEM-SS [1] came out at 50 nM; in the experiment on CEM-SS [2] it was 80 nM; in the experiment on CEM-SS [3], 20 nM; in the experiment with CEM-SS [4] it was 30 nM; with CEM-SS [5] it was 30 nM; in the experiment with CEM-SS [6], 10 nM. The half-maximal inhibitory concentration (IC50) is 10 nM in the experiment on CEM-SS [7]; 2 nM in the experiment listed under Homo sapiens [8]; 160 nM in the experiment with MT2; 30 nM in the experiment filed under Homo sapiens [9]; 30 nM in the experiment with CEM-SS [10].

As to `Cn1cnc2c(ncn2C2O[C@H](COP(=O)(O)O)[C@@H](O)[C@H]2O)c1=S` (stereo partly drawn), the IC50 in the experiment on CEM-SS [1] is 170 nM; with CEM-SS [2], 600 nM; with CEM-SS [3], 100 nM; in the experiment with CEM-SS [4], 140 nM; in the experiment with CEM-SS [5], 250 nM; with CEM-SS [6], 80 nM. Also, the IC50 with CEM-SS [7] was 80 nM; in the experiment filed under Homo sapiens [8], 150 nM; in the experiment on MT2 it was 800 nM; in the experiment filed under Homo sapiens [11], 30 nM; in the experiment on CEM-SS [10], 40 nM.

Take `Cc1cn([C@H]2C[C@H](N=[N+]=[N-])[C@@H](CO)O2)c(=O)[nH]c1=O` [ZIDOVUDINE]: the IC50 was 30 nM with CEM-SS [1]; 5 nM in the experiment on CEM-SS [2]; above 1000 nM in the experiment on CEM-SS [3]; 30 nM in the experiment on CEM-SS [4]; 5 nM in the experiment on CEM-SS [5]; 2 nM with CEM-SS [6]. For the same compound, the IC50 is 2 nM with CEM-SS [7]; 400 nM in the experiment listed under Homo sapiens [8]; 6 nM with MT2; 20 nM in the experiment filed under Homo sapiens [11]; 4 nM in the experiment on CEM-SS [10].
